From publication PMC6492960 (Oncoimmunology, 2019)

Legend:
HLA-DP4 = details: cited from earlier work
[1] = biological target: HLA-DP4 (HLA-DPA*0103 α chain / HLA-DPB*0401 β chain) (human); assay: ELISA
[2] = system: splenocytes of immunised HLA-DR4 transgenic mice; assay: Epitope mapping, HLA-DR4 transgenic mice; format: cell-based, mouse; details: Supplementary Figure 3
[3] = system: splenocytes of immunised HLA-DP4 transgenic mice (IFNγ); format: cell-based, mouse; details: anti-CD4 20 µg/ml, 15 min prior to peptide
In short: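 HLA-A2.1/HLA-DP4/hCD4 transgenic mice (8–12 weeks) immunised s.c. at tail base on days 0, 7 and 14 with 25 µg peptide in PBS emulsified with CpG ODN 1826 and MPLA (5 µg each). Spleens taken day 20. Splenocytes (5 × 10^5/well) given anti-CD4 GK1.5 before 10µg/ml peptide; quadruplicate wells, 40 h, 37°C, 5% CO2. LPS positive control. Spots counted automatically.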

[4] = system: TCR α and β chain CDR3 of CD4+ CFSE^high and CFSE^low cells; assay: TCR α and β CDR3 repertoire diversity of sorted CD4+ CFSE high/low cells; design: species or system human; details: for Diversity Index (D50) TRA / Diversity Index (D50) TRB: day 10, non-normalised
In short: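 CD25-depleted human PBMCs were labelled with 5µM CFSE for 5 min at room temperature and cultured at 1.5-2x10^6/ml with 10μg/ml citrullinated peptide or vehicle. On day 10 they were stained for CD4/CD8 and sorted into CD4+ CFSEhigh and CFSElow populations. RNA then went through RT-PCR, ARM-PCR with human TCR α/β primers, and NGS bulk sequencing. D50 is the percentage of clones accounting for the cumulative 50% of CDR3 counts.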

[5] = donor BD0008, CD4+ CFSE^High (non-proliferating)
[6] = donor BD0008, CD4+ CFSE^Low (proliferating)
[7] = donor BD0011, CD4+ CFSE^High (non-proliferating)
[8] = donor BD0011, CD4+ CFSE^Low (proliferating)

NQDFTN-cit-INKLKNS [fibrinogen]
binding to HLA-DP4 (literature) (HLA-DP4): not to bind to HLA-DP4

non-biotinylated Hepatitis B surface antigen aa 181–193 peptide
percent inhibition of the binding of the biotinylated Hepatitis B peptide [1]: 50%

FSSLNL-cit-ETNLDSL [Vimentin 418-431 cit]
shorter epitope mapping in HLA-DR4 transgenic mice [2]: consistent with findings in the HLA-DR4 transgenic mice mapping shorter peptide sequences

cit-SYVTTST-cit-TYSLGSAL-cit-PSTS [Vimentin 28-49 cit]
IFNγ ELISpot response in presence of CD4 blocking antibody [3]: Responses were lost | Diversity Index (D50) TRA [4, 5]: 12.8 | Diversity Index (D50) TRB [4, 5]: 17 | Diversity Index (D50) TRA [4, 6]: 0.4 | Diversity Index (D50) TRB [4, 6]: 0.2 | TCR clonality of responding CD4 T cells ([4]; donor BD0008, compared with non-proliferating CD4 population): a bias of TCR Vβ and Vα sequences among CD4+ proliferating cells (CFSE^low)

VIGMDVAASEFF-cit-SGKYDLD [Enolase 241-260 cit]
IFNγ ELISpot response in presence of CD4 blocking antibody [3]: Responses were lost

LQYM-cit-ADQAAGGLR [collagen II]
binding to HLA-DP4 (literature) (HLA-DP4): not to bind to HLA-DP4

VIGMDVAASEFF-cit-SG [Enolase 241-255 cit]
shorter epitope mapping in HLA-DR4 transgenic mice [2]: consistent with findings in the HLA-DR4 transgenic mice mapping shorter peptide sequences

LPNFSSLNL-cit-ETNLDSLPL [Vimentin 415-433 cit]
IFNγ ELISpot response in presence of CD4 blocking antibody [3]: Responses were lost | Diversity Index (D50) TRA [4, 7]: 9.9 | Diversity Index (D50) TRB [4, 7]: 5.9 | Diversity Index (D50) TRA [4, 8]: 0.7 | Diversity Index (D50) TRB [4, 8]: 0.5 | TCR clonality of responding CD4 T cells ([4]; donor BD0011, compared with non-proliferating CD4 population): a bias of TCR Vβ and Vα sequences among CD4+ proliferating cells (CFSE^low)

cit-SYVTTST-cit-TYSLGS [Vimentin 28-42 cit]
shorter epitope mapping in HLA-DR4 transgenic mice [2]: consistent with findings in the HLA-DR4 transgenic mice mapping shorter peptide sequences
